Results collected from several papers.
Protocols differ between the studies behind these lines.
Effect on: cell growth or viability

With `Oc1ccc(Nc2nc(-c3ccc(Cl)cc3)cs2)cc1` the IC50 was > 100000 nM (1205Lu; MTS; 24 h).
With `Cc1cccc(-n2ncc(Br)c(Br)c2=O)c1` the IC50 was 310 nM (NCI-H2444; resazurin; 96 h).
The IC50 of `CC(C)C(=O)Nc1ccc([N+](=O)[O-])c(C(F)(F)F)c1` is reported as > 50000 nM (IOSE-144; CCK-8; 48 h).
For `O=C1NC(=O)[C@@H](c2cn3c4c(cccc24)CCC3)[C@@H]1c1c[nH]c2ccccc12`, the IC50 was 110 nM (SW-1736; MTT; 72 h).
`COc1cccc2c1C(=O)c1c(O)c3c(c(O)c1C2=O)C[C@@](O)(C(=O)CO)C[C@@H]3O[C@H]1C[C@H](N)[C@H](O)[C@H](C)O1` gave an IC50 of 0.272 µg/mL (4T1.2; MTT; 48 h).
`CN(C)C/C=C/C(=O)Nc1cc2c(Nc3ccc(F)c(Cl)c3)ncnc2cc1O[C@H]1CCOC1` gave an IC50 of 4900 nM (KB-C2; MTT; 72 h).
`COc1cc(N2CCC(N3CCN(C)CC3)CC2)ccc1Nc1ncc(Cl)c(Nc2ccccc2S(=O)(=O)C(C)C)n1` gave an IC50 of 900 nM (BJ; 72 h).
`C[C@H]1O[C@@H](n2cc(F)c(=O)[nH]c2=O)[C@H](O)[C@@H]1O` gave an IC50 of 16500 nM (IOSE-144; CCK-8; 48 h).
For `COc1cc2c(Oc3ccc(NC(=O)C4(C(=O)Nc5ccc(F)cc5)CC4)cc3F)ccnc2cc1OCCCN1CCOCC1`, the IC50 was 180 nM (BJ; 72 h).
For `O=C(N/N=C/c1c(O)ccc2ccccc12)c1cc(-c2ccc3ccccc3c2)n[nH]1`, the IC50 was 20400 nM (1205Lu; MTS; 24 h).
The IC50 of `Cc1[nH]c(/C=C2\C(=O)Nc3ccc(S(=O)(=O)N(C)c4cccc(Cl)c4)cc32)c(C)c1C(=O)N1CCN(C)CC1` is reported as 5190 nM (BJ; 72 h).
`COc1cc(Nc2nccc(-c3cnn4nc(OC)ccc34)n2)cc(C(F)(F)F)c1` has an IC50 of 150 nM (HuTu80; ATP luminescence).
